One block for each molecule: values may come before it.
Key:
[1] = test system: Liver; test: Drug level in human liver microsomes treated with N-((1H-Indol-2-yl)methyl)-2-(pyrrolidin-1-yl)aniline after 60 mins; format: ADME, microsome
[2] = test system: Liver; test: Drug level in human liver cytosol treated with N-(2-(Pyrrolidin-1-yl)phenyl)-1H-indole-2-carboxamide at 10 uM after 60 mins by LC-MS/MS analysis; format: ADME, tissue-based
Outline: (§1)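 Pooled human liver cytosol incubated with 10 μM substrate at pH 7.4 and 37 °C with 1 mM MgCl2·6H2O. Reactions stopped at 0 and 60 min with ice-cold acetonitrile containing 0.6 μM labetalol as internal standard, alongside a compound-free blank. Protein removed by centrifugation. Supernatant analysed by LC-MS/MS on a QTOF with electrospray ionization, using one of three reversed-phase gradient methods.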

[3] = test system: Liver; test: Drug metabolism in human liver cytosol assessed as formation of 3-(2-(pyrimidin-2-ylamino)ethylamino)quinoxalin-2(1H)-one at 10 uM after 60 mins by LC-MS/MS analysis; format: ADME, tissue-based; outline: as §1
[4] = test system: Liver; test: Drug metabolism in human liver microsomes after 60 mins; format: ADME, microsome; settings: 1 h
[5] = test system: Liver; test: Drug level in human liver cytosol treated with N1-(pyrimidin-2-yl)-N2-(quinoxalin-2-yl)ethane-1,2-diamine at 10 uM after 60 mins by LC-MS/MS analysis; format: ADME, tissue-based; settings: 1 h; outline: as §1
[6] = test system: Liver; test: Drug level in human liver microsomes treated with N1-(Naphthalen-2-yl)-N2-(pyrimidin-2-yl)ethane-1,2-diamine after 60 mins by LC-MS/MS analysis; format: ADME, microsome; settings: 1 h
[7] = target: T1, Cytochrome P450 3A4 (Homo sapiens, UniProt P08684); test: Drug level treated with N1-(Naphthalen-2-yl)-N2-(pyrimidin-2-yl)ethane-1,2-diamine assessed as CYP3A4 (unknown origin)-mediated metabolite formation after 60 mins; format: ADME; settings: 1 h
[8] = test system: Liver; test: Drug metabolism in human liver microsomes assessed as formation of 2-(pyrrolidin-1-yl)aniline after 60 mins; format: ADME, microsome; settings: 1 h
[9] = test system: Liver; test: Drug metabolism in human liver microsomes assessed as formation of 2-(pyrimidin-2-ylamino)ethanol after 60 mins; format: ADME, microsome; settings: 1 h
[10] = target: T1, Cytochrome P450 3A4; test: Drug metabolism assessed as CYP3A4 (unknown origin)-mediated formation of 2-(pyrimidin-2-ylamino)ethanol after 60 mins; format: ADME; settings: 1 h
[11] = test system: Liver; test: Drug metabolism in human liver cytosol assessed as formation of 2-(pyrrolidin-1-yl)aniline at 10 uM after 60 mins by LC-MS/MS analysis; format: ADME, tissue-based; settings: 1 h; outline: as §1

T1 sequence (P08684 whole entry): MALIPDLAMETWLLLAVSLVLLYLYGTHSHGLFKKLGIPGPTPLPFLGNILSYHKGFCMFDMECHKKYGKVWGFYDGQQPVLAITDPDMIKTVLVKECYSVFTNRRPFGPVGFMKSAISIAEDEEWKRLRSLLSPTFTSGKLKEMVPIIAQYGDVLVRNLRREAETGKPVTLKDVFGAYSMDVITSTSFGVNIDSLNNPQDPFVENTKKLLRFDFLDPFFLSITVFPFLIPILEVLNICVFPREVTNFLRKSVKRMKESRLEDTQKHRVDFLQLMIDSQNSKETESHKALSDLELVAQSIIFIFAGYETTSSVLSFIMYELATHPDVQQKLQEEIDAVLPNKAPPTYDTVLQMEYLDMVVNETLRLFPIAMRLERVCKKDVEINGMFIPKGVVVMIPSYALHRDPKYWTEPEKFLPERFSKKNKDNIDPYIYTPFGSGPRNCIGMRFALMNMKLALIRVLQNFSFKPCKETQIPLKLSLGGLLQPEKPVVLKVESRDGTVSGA

Compound: c1cnc(NCCNc2cnc3ccccc3n2)nc1
- Drug metabolism [3]: Metabolite_Detected
- Drug metabolism [4]: Metabolite_Notdetected

Compound: O=c1[nH]c2ccccc2nc1NCCNc1ncccn1
- Drug metabolism [5]: Metabolite_Detected

Compound: OCCNc1ncccn1
- Drug metabolism [6]: Metabolite_Detected
- Drug metabolism [7]: Metabolite_Detected

Compound: c1cnc(NCCNc2ccc3ccccc3c2)nc1
- Drug metabolism [9]: Metabolite_Detected
- Drug metabolism [10]: Metabolite_Detected

Other lines, results leading:

- Drug metabolism [1]: Metabolite_Detected
- Drug metabolism [2]: Metabolite_Detected
Compound: Nc1ccccc1N1CCCC1

- Drug metabolism [8]: Metabolite_Detected
Compound: c1ccc(N2CCCC2)c(NCc2cc3ccccc3[nH]2)c1

- Drug metabolism [11]: Metabolite_Detected
- Drug metabolism [4]: Metabolite_Notdetected
Compound: O=C(Nc1ccccc1N1CCCC1)c1cc2ccccc2[nH]1
